Reference: ChEMBL document CHEMBL3102802, “Synthesis, modelling and biological characterization of 3-substituted-1H-indoles as ligands of GluN2B-containing N-methyl-d-aspartate receptors” (Bioorg Med Chem, 2014)

Tests used:
[1] = Antioxidant activity of the compound assessed as inhibition of ABTS radicals at 33 uM after 20 mins by spectrophotometric analysis; type: functional
[2] = Antioxidant activity of the compound assessed as inhibition of ABTS radicals after 20 mins by spectrophotometric analysis; type: functional
Procedure, shortened: (§1)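 ABTS radical cation generated from ABTS and potassium persulfate in 0.1 M phosphate buffer pH 7.0, left 16 h in the dark at room temperature. Blank absorbance at 734 nm adjusted to about 1.0. Samples from 2 mM stocks in MeOH/phosphate buffer 1:1. A734 read at room temperature after exactly 20 min. %inhibition = (Ablank − Asample)/Ablank, mean of triplicates.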

[3] = Antioxidant activity of the compound assessed as inhibition of ABTS radicals at 17 uM after 20 mins by spectrophotometric analysis; type: functional; procedure, shortened: as §1
[4] = biological target: Glutamate receptor ionotropic, NMDA 2B (Rattus norvegicus) (UniProt Q00960); assay: Displacement of [3H]Ifenprodil from NMDA receptor GluN2B subunit in Wistar rat cerebral cortex at 10 uM; type: tissue-based
[5] = biological target: Glutamate receptor ionotropic, NMDA 2B (Rattus norvegicus, UniProt Q00960); assay: Displacement of [3H]Ifenprodil from NMDA receptor GluN2B subunit in Wistar rat cerebral cortex; type: tissue-based
[6] = biological target: Glutamate receptor ionotropic, NMDA 2B (Rattus norvegicus) (UniProt Q00960); assay: Displacement of [3H]Ifenprodil from NMDA receptor GluN2B subunit in Wistar rat cerebral cortex at 0.1 uM; type: tissue-based
[7] = biological target: Glutamate receptor ionotropic, NMDA 2B (Mus musculus) (UniProt Q01097); assay: Antagonist activity at NMDA receptor GluN2B subunit in FVB mouse CA1 pyramidal neurons assessed as reversible reduction of excitatory post synaptic current amplitude at 50 nM at holding potential of -60 mV measured for 5 mins by patch clamp technique in presence of Mg2+free ACSF relative to control; type: cell-based; design: scale not given: the % may be the effect or the level left; settings: Pyramidal neuron
Procedure, shortened: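 Whole-cell recordings of NMDA receptor-mediated EPSCs in mouse hippocampal slices, with glycine (10 µM) and bicuculline (5 µM) in the bath. Compound applied for 5 min, then washed out. EPSC amplitude taken as peak minus baseline and measured over 5 min in control and in drug for each neuron. Expressed as % of control, n = 4; unpaired Student's t test.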

Mus musculus [8] = assay: Anticonvulsant activity in ip dosed sound-induced DBA/2 mouse seizure model assessed as tonus phase latency; type: functional; settings: DBA/2, ip
Procedure, shortened: (§2)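 DBA/2 mice (8–12 g, 22–25 days old, either sex), groups of 10. Compound given ip at 0.1 mL/10 g in 50% DMSO/50% saline; vehicle controls. Auditory stimulus (12–16 kHz, 109 dB) applied 30 min later for 60 s or until tonic extension, after 60 s habituation. Latency to and incidence of seizure phases scored; Fisher's exact test. ED50 by Litchfield–Wilcoxon.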

Mus musculus [9] = assay: Anticonvulsant activity in ip dosed sound-induced DBA/2 mouse seizure model assessed as clonus phase latency; type: functional; settings: DBA/2, ip; procedure, shortened: as §2
[10] = biological target: Glutamate receptor ionotropic, NMDA 2B (Homo sapiens, UniProt Q05586+Q13224); assay: Inhibition of NMDA receptor GluN2B subunit (unknown origin)
[11] = Antioxidant activity of the compound assessed as inhibition of ABTS radicals at 9 uM after 20 mins by spectrophotometric analysis; type: functional; procedure, shortened: as §1

Chain of Glutamate receptor ionotropic, NMDA 2B (Rattus norvegicus) (Q00960 27-1482 limits assumed): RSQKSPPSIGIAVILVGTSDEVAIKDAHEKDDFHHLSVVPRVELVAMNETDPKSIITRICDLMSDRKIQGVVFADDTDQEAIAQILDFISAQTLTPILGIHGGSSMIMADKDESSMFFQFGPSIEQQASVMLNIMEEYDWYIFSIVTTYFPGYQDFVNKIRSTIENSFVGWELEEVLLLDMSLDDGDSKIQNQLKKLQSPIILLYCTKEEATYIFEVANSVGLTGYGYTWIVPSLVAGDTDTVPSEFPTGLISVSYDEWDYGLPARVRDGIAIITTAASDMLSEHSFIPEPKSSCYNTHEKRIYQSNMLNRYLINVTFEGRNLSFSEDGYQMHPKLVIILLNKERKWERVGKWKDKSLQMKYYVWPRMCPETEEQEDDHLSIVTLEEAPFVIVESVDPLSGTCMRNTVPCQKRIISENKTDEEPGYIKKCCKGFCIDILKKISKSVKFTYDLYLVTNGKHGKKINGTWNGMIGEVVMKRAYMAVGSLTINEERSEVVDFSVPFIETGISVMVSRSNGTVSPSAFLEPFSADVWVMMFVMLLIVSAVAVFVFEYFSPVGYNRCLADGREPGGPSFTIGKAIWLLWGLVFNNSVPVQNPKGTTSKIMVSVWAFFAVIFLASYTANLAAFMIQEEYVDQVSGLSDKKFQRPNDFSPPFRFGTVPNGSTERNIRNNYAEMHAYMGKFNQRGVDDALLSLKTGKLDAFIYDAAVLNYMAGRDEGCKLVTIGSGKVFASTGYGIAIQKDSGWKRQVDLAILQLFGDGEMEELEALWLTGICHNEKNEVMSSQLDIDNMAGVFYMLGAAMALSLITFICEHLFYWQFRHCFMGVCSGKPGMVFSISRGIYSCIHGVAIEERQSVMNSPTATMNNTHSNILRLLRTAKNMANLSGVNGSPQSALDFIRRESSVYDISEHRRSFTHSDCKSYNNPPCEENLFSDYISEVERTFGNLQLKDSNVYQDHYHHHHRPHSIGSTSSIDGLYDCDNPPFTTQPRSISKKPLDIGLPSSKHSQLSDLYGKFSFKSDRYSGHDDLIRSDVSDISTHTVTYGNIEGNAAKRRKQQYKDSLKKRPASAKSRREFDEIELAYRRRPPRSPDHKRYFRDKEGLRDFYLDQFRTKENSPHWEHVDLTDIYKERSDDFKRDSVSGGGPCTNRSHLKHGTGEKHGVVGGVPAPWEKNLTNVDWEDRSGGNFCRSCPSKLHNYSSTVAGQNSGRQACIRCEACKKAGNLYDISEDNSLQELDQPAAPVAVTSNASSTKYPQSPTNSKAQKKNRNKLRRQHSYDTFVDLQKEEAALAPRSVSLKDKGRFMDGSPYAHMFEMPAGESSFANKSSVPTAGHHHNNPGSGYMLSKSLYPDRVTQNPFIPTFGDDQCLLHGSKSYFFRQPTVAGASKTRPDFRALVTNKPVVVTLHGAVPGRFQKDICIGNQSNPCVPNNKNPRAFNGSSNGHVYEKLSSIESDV
Chain of Glutamate receptor ionotropic, NMDA 2B (Rattus norvegicus, UniProt Q00960) (Q00960 whole entry): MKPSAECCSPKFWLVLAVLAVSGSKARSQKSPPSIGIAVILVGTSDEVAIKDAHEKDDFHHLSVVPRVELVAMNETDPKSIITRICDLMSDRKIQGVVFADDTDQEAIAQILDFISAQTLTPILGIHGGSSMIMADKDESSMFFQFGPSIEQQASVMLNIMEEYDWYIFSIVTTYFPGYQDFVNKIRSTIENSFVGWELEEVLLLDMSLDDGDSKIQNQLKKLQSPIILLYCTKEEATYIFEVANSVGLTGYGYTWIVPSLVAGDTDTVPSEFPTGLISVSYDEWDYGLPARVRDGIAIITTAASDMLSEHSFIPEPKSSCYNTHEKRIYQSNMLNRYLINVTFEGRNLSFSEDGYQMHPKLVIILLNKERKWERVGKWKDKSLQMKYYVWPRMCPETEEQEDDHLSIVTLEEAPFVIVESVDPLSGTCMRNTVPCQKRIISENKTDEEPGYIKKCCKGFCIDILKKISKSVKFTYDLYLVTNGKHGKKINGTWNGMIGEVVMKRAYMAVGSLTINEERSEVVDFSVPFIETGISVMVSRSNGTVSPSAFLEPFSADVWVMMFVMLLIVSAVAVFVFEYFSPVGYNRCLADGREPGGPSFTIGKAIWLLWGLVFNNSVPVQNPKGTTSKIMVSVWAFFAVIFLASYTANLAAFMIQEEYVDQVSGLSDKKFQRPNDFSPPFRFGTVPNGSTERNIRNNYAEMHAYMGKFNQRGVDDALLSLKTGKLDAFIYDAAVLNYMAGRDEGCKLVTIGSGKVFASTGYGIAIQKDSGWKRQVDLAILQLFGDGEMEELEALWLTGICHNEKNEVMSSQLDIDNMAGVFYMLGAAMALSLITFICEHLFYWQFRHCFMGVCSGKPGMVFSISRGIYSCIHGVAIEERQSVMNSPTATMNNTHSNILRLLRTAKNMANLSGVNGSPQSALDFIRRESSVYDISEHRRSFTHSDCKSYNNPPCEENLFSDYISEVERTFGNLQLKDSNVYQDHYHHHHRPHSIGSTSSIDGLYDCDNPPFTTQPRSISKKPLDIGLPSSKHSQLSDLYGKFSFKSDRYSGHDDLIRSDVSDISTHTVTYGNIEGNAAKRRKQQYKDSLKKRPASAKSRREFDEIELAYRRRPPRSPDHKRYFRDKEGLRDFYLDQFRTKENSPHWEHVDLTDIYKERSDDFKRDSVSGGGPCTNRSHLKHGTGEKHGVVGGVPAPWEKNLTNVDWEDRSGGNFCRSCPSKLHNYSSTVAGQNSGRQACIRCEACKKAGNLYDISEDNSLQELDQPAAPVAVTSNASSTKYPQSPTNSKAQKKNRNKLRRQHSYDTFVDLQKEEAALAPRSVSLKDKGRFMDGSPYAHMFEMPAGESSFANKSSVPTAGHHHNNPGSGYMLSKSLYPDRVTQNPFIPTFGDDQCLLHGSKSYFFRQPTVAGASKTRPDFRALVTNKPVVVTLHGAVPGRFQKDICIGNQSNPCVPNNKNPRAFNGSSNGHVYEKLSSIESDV
Chain of Glutamate receptor ionotropic, NMDA 2B (Mus musculus) (Q01097 whole entry): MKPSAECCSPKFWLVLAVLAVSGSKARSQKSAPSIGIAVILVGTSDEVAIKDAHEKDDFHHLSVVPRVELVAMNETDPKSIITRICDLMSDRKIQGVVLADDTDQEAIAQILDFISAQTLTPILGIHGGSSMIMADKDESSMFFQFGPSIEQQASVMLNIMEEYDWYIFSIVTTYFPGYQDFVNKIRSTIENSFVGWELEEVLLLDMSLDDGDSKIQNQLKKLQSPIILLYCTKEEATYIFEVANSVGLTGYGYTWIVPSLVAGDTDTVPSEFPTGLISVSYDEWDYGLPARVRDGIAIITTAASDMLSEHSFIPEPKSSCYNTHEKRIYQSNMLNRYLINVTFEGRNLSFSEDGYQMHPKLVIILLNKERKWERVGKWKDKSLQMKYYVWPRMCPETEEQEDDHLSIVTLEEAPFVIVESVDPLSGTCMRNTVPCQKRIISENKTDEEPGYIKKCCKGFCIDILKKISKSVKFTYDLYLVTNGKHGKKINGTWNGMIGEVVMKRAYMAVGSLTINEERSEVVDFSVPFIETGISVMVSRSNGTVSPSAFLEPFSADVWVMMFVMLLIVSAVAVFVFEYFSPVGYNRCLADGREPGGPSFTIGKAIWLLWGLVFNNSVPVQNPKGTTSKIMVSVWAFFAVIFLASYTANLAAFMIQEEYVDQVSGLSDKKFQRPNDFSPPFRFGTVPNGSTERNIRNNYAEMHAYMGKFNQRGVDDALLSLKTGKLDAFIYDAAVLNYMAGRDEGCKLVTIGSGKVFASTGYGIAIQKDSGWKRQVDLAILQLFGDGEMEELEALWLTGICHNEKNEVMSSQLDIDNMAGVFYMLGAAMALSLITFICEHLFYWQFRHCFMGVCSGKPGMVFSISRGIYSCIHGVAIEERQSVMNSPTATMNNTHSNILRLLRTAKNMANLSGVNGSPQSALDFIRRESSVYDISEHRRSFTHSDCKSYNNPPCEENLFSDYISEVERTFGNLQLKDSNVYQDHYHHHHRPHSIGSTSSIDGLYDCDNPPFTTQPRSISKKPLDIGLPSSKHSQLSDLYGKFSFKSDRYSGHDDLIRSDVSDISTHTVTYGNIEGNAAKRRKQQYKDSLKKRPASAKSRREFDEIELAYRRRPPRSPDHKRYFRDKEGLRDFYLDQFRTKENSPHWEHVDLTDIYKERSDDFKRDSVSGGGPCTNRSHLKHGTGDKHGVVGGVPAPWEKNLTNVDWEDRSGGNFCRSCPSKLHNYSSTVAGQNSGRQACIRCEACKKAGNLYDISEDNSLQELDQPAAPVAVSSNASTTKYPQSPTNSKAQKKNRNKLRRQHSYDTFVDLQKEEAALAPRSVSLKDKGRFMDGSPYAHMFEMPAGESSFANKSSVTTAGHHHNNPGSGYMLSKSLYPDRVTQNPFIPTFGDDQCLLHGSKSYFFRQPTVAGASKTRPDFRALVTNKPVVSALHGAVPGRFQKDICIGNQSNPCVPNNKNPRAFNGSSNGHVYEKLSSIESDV

For `O=C(O)/C=C/c1ccc(O)c(O)c1`, the inhibition [1] was greater than 93.4%, the inhibition [2] was “Dose-dependent effect” and the inhibition [3] was 71.5%.

`COc1cc2[nH]cc(C(=O)C(=O)N3CCC(Cc4ccccc4)CC3)c2cc1OC` gave an inhibition [4] of 9%.

Work on `O=C(C(=O)N1CCC(Cc2ccc(F)cc2)CC1)c1c[nH]c2cc(O)ccc12` yielded an IC50 [5] of 20 nM and an inhibition [6] of 61%.

For `CS(=O)(=O)Nc1ccc2c(C(=O)C(=O)N3CCC(Cc4ccc(F)cc4)CC3)c[nH]c2c1`, the IC50 [5] was 18 nM and the inhibition [6] was 67%.

`CS(=O)(=O)Nc1ccc2[nH]cc(C(=O)C(=O)N3CCC(Cc4ccc(F)cc4)CC3)c2c1` gave an inhibition [6] of 4%.

`O=C(CN1CCC(Cc2ccccc2)CC1)c1c[nH]c2cc(O)c(O)cc12` gave an IC50 [5] of 5.5 nM, an Activity [7] of 57% and an ED50 (Mus musculus [8]) of 76.7 µmol/kg. The ED50 (Mus musculus [9]) was 89.4 µmol/kg and the inhibition [6] was 91%.

Work on `O=C(CN1CCC(Cc2ccc(F)cc2)CC1)c1c[nH]c2cc(O)ccc12` yielded an IC50 [5] of 9.1 nM and an inhibition [6] of 82%.

Work on `O=C(CN1CCC(Cc2ccccc2)CC1)c1c[nH]c2ccccc12` yielded an IC50 [10] of 769 nM.

`COc1ccc2[nH]cc(C(=O)CN3CCC(Cc4ccc(F)cc4)CC3)c2c1` showed an inhibition [4] of 73%.

In the case of `Nc1ccc2c(C(=O)CN3CCC(Cc4ccc(F)cc4)CC3)c[nH]c2c1`, the inhibition [6] is reported as 12%.

`COc1cc2[nH]cc(C(=O)CN3CCC(Cc4ccccc4)CC3)c2cc1OC` gave an inhibition [6] of 1%.

For `O=C(O)c1cc(O)c(O)c(O)c1`, the inhibition [1] was greater than 93.9%, the inhibition [11] was 61.6% and the inhibition [2] was “Dose-dependent effect”. For the same compound, the inhibition [3] was greater than 94.1%.

`CS(=O)(=O)Nc1ccc2[nH]cc(C(=O)CN3CCC(Cc4ccc(F)cc4)CC3)c2c1` showed an inhibition [6] of 10%.

In the case of `O=C(CN1CCC(Cc2ccc(F)cc2)CC1)c1c[nH]c2ccc(O)cc12`, the IC50 [5] is reported as 51 nM and the inhibition [6] is reported as 60%.

With `Oc1ccc2[nH]ccc2c1` the inhibition [1] was greater than 90.1%, the inhibition [11] was 79.8% and the inhibition [2] was “Dose-dependent effect”.

With `c1ccc2[nH]ccc2c1` the inhibition [1] was 25.6% and the inhibition [2] was “Dose-dependent effect”.

With `O=C(C(=O)N1CCC(Cc2ccc(F)cc2)CC1)c1c[nH]c2ccc(O)cc12` the inhibition [6] was 11%.

In the case of `O=C(C(=O)N1CCC(Cc2ccccc2)CC1)c1c[nH]c2cc(O)c(O)cc12`, the inhibition [6] is reported as 40%.

Compound `O=C(C(=O)N1CCC(Cc2ccc(F)cc2)CC1)c1c[nH]c2cc(O)c(O)cc12` has an inhibition [6] of 38%.

`Nc1ccc2[nH]cc(C(=O)CN3CCC(Cc4ccc(F)cc4)CC3)c2c1` showed an inhibition [6] of 33%.

With `COc1ccc2[nH]cc(C(=O)C(=O)N3CCC(Cc4ccc(F)cc4)CC3)c2c1` the inhibition [4] was 35%.

For `COc1ccc2c(C(=O)CN3CCC(Cc4ccc(F)cc4)CC3)c[nH]c2c1`, the inhibition [4] was 82%.

For `Oc1ccc2cc[nH]c2c1`, the inhibition [1] was greater than 89.8%, the inhibition [11] was 83% and the inhibition [2] was “Dose-dependent effect”.

Work on `COc1ccc2c(C(=O)C(=O)N3CCC(Cc4ccc(F)cc4)CC3)c[nH]c2c1` yielded an inhibition [6] of 27%.

In the case of `Oc1cc2cc[nH]c2cc1O`, the inhibition [11] is reported as 54.4%, the inhibition [2] is reported as “Dose-dependent effect” and the inhibition [3] is reported as greater than 84.4%.

Work on `CS(=O)(=O)Nc1ccc2c(C(=O)CN3CCC(Cc4ccc(F)cc4)CC3)c[nH]c2c1` yielded an IC50 [5] of 9.4 nM and an inhibition [6] of 81%.

In the case of `O=C(CN1CCC(Cc2ccc(F)cc2)CC1)c1c[nH]c2cc(O)c(O)cc12`, the IC50 [5] is reported as 30 nM and the inhibition [6] is reported as 84%.
